Published values from different studies.
Lines come from different studies, so protocols differ.
Target: Ephrin type-A receptor 4 (EPHA4, Homo sapiens, UniProt P54764)

The remaining activity of `CCCOc1ccc(OC)c(F)c1C(=O)c1ccc(C(=O)N[C@@H]2CNC[C@H]2NC(=O)c2ccc3[nH]ncc3c2)cc1` is reported as 82% (enzyme activity; inhibitor; 10 µM).
`O=C(NCCCC1CCCCC1)c1ccc(CNC(=O)c2cnn(-c3ccccc3)c2C(F)(F)F)cc1` has a remaining binding of 70% (cell-free assay; competition with immobilised ligand; 0.1 µM).
The inhibition of `COc1cc2ncnc(Nc3ccc(Oc4ccccc4)cc3C)c2cc1OC` is reported as 10% (enzyme activity; inhibitor; 1 µM).
The remaining signal of `Cc1ccc(NC(=O)c2ccc(C)c(C(F)(F)F)c2)cc1C#Cc1nn(C2CCC(O)CC2)c2ncnc(N)c12` (centres unmarked) is reported as -2% (cell-free assay; 10 µM).
The remaining binding of `Cc1nc(N2CC[C@@H](O)C2)ncc1-c1cc(C(F)(F)F)cc2[nH]ncc12` is reported as 100% (cell-free assay; competition with immobilised ligand; 1 µM).
The inhibition of `CNC(=O)c1cc(Oc2ccc(NC(=O)Nc3ccc(Cl)c(C(F)(F)F)c3)cc2)ccn1` is reported as 7% (enzyme activity; inhibitor; 0.3 µM).
With `CS(=O)(=O)N1CCCC(NC(=O)[C@H](CCC2CCCCC2)NC(=O)c2ccc(CNC(=O)c3cnc4ccccn34)cc2)C1` (some centres unmarked) the remaining binding was 98% (cell-free assay; competition with immobilised ligand; 0.1 µM).
`CC(C)(C)c1nc(-c2cccc(NS(=O)(=O)c3c(F)cccc3F)c2F)c(-c2ccnc(N)n2)s1` gave a remaining activity of 97% (enzyme activity; inhibitor; radiometric; 1 µM).
For `Cn1c(=O)n(-c2ccc(C(C)(C)C#N)cc2)c2c3cc(-c4cnc5ccccc5c4)ccc3ncc21`, the remaining activity was 105% (enzyme activity; inhibitor; 10 µM).
`O=C(NCc1ncc(C(F)(F)F)cc1Cl)c1ccc2c(c1)C1(CCS(=O)(=O)CC1)[C@@H](C1CC1)N2S(=O)(=O)c1ccc(F)cc1` gave a remaining binding of 97% (cell-free assay; competition with immobilised ligand; 1 µM).
`CC(C)(O)[C@H]1CC[C@H](Nc2ccc3ncc(-c4cccc(C(F)(F)F)c4)n3n2)CC1` gave a remaining activity of 98.8% (enzyme activity; inhibitor; 1 µM).
For `Cc1ccc(Nc2nccc(N(C)c3ccc4c(C)n(C)nc4c3)n2)cc1S(N)(=O)=O`, the inhibition was 3% (enzyme activity; inhibitor; 0.3 µM).
The remaining activity of `O=C(Nc1cnn(-c2csc(C(=O)NC3COC3)c2)c1)Nc1c(F)cccc1Cl` is reported as 89.1% (enzyme activity; inhibitor; 5 µM).
With `CS(=O)(=O)N1CCCC(NC(=O)[C@H](CCC2CCCCC2)NC(=O)c2ccc(CNc3ncnc4c3nnn4-c3ccccc3)cc2)C1` (some centres unmarked) the remaining binding was 76% (cell-free assay; competition with immobilised ligand; 0.1 µM).
For `Cc1cnc(NC2CCOCC2)nc1-n1cnc(C(=O)NC(CN)c2cc(F)cc(Cl)c2)c1` (centres unmarked), the remaining activity was 104% (enzyme activity; inhibitor; radiometric; 1 µM).
`CC/C(=N\NC(=O)NCc1cccc(O)c1)c1ccc(O)c(C)c1O` gave an inhibition of 0.3% (enzyme activity; inhibitor; 0.1 µM).
The remaining binding of `Cn1nc(C(F)(F)F)cc1-c1cnc(N2CCc3cc(S(=O)(=O)Nc4c(F)cc(Cl)cc4F)cc(N4CCCC4=O)c32)nc1` is reported as 97% (cell-free assay; competition with immobilised ligand; 1 µM).
With `CCN(CC)CCNC(=O)c1c(C)[nH]c(/C=C2\C(=O)Nc3ccc(F)cc32)c1C` the inhibition was 1% (enzyme activity; inhibitor; 0.3 µM).
`Cc1sc(C(=O)NC2COC2)cc1-n1cc(NC(=O)Nc2c(F)cccc2Cl)cn1` has a remaining activity of 116% (enzyme activity; inhibitor; 10 µM).
For `Oc1cccc(-c2nc(N3CCOCC3)c3oc4ncccc4c3n2)c1`, the remaining activity was 103% (enzyme activity; inhibitor; 10 µM).
`N#CCCc1ccc2c(c1)-c1[nH]c3ccc([N+](=O)[O-])cc3c1CC(=O)N2` has a remaining signal of 85.2% (cell-free assay; 0.5 µM).
The remaining binding of `C[C@@H](c1cccc(C#N)c1)n1cc(Cl)cc(C(N)=O)c1=N` is reported as 90% (cell-free assay; competition with immobilised ligand; 1 µM).
`COc1cc(Nc2cnc(C#N)c(O[C@H](C)CN(C)C)n2)ncc1-c1cnn(C)c1` gave a remaining activity of 41% (enzyme activity; inhibitor; radiometric; 10 µM).
With `CCCS(=O)(=O)Nc1ccc(F)c(C(=O)c2c[nH]c3ncc(-c4ccc(Cl)cc4)cc23)c1F` the inhibition was less than 10% (enzyme activity; inhibitor; 1 µM).
For `Nc1c(C(=O)NCc2ccc(C(=O)NCCCC3CCCCC3)cc2)cnn1-c1ccccc1`, the remaining binding was 100% (cell-free assay; competition with immobilised ligand; 0.1 µM).
The inhibition of `CN1CC(Oc2cnc(C#N)cc2-c2ccn3nc(NC(=O)C4CC4)cc3c2)C1` is reported as 11% (enzyme activity; inhibitor; 1 µM).
